# Rows were chosen to be rich in hits. Some 9% of all compounds tested hit in one or more screens of this group.
# AP complement: orthogonal test for alternative complement pathway inhibitors. Human serum alternative complement pathway, LPS-coated ELISA, C3 deposition; tested in compound mixtures. inhibition, % at 5 µM. actives 0.08% (n = 62,000);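 active = inhibition above 30% in each of the two pooled mixtures holding the compound, so the lower value exceeds 30%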;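 note: 0% = serum in Mg-EGTA without compound and 100% = EDTA serum blank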
#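 Test system: human serum complement alternative pathway, C3 deposition onto LPS / Medium: Mg2+-EGTA GVB++ buffer containing human serum at 1:15 dilution / Probe or stimulus: Plate-bound LPS / Times: 1 h at 37 °C / Signal: ELISA with HRP anti-human C3 antibody, TMB substrate, absorbance 450 nm / Measure: percent inhibition / Repeats: two pool placements per compound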
# D1 allo mod: allosteric modulators of human D1 dopamine receptor | P21728 | HEK293 D1, CRE-luciferase, dopamine EC30 potentiation; actives deviate in either direction | B-score at 10 µM | actives 5.9% (n = 58,000) | AID 641;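 active = luminescence count or its row- and column-corrected plate score outside the 99.7% band of the plate's sample wells, on either side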
# mHtt clearance: mutant huntingtin protein clearance; actives 0.42% (n = 47,000); inhibition, % at 1.5 µM; HeLa Exon1htt(103Q)mCFP, aggregate imaging; zero = plate's median compound well;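 active = inhibition of aggregate fluorescence above about 70%, also judged a hit by eye on the cell image, limit read from the data, passing the limit was not always enough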;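 note: cells exposed to compound for three days before fixation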
# M1 ag: M1 muscarinic receptor agonism. CHO-M1 cells, Fluo-4 calcium fluorescence, agonist mode; stronger effect = higher value. B-score at 10 µM. actives 3% (n = 64,000);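 active = fluorescence rise, raw or as B-score row- and column-corrected plate score, outside the 99.7% band of its plate's samples, either direction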
# M1 antag: antagonists of rat M1 muscarinic receptor | AID 628 | CHO-M1 cells, Fluo-4 calcium, ACh EC80 antagonist mode; stronger effect = lower value | actives 3.4% (n = 64,000) | B-score at 10 µM | P08482;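 active = calcium fluorescence response, raw or row-and-column corrected B-score, differing from the plate sample mean either way at a set confidence level, mostly lower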
# Target sequence (P08482 whole entry, looked up): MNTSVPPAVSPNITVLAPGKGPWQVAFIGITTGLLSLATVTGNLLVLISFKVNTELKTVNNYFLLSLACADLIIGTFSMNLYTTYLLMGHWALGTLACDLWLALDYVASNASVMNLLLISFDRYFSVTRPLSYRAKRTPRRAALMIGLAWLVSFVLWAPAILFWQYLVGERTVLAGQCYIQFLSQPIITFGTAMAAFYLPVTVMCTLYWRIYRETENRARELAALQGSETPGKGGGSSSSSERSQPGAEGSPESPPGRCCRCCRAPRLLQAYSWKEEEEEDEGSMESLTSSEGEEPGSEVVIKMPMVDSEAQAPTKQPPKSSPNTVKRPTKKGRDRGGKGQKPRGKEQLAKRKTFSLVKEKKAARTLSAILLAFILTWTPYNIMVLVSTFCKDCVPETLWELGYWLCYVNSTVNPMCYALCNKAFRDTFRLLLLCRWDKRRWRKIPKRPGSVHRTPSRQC
# M1 antag conf: confirmation of rat M1 muscarinic receptor antagonists | shares compounds with M1 antag | CHO-M1 cells, Fluo-4 calcium, ACh EC80 antagonism; stronger effect = lower value | calcium response (max-min fluorescence) at 10 µM | actives 43% (n = 1,700) | AID 677;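 active = calcium response below the same-plate mean of wells given acetylcholine alone at its 80%-effect dose, minus 3 SD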;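 note: raw fluorescence intensity difference in arbitrary instrument units and not normalized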
# mGluR4 antag: selectivity test for M1 antagonists: human mGluR4 receptor; shares compounds with M1 antag; CHO-mGluR4 calcium flux, Fluo-4 fluorescence, glutamate EC80; stronger effect = lower value; fluorescence response (max-min) at 10 µM; actives 0.9% (n = 1,700); AID 678;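 active = fluorescence response below the plate's average for near-maximal glutamate wells, less 3 SD of those wells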;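 note: raw unnormalized fluorescence span taken in the window right after glutamate addition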
# * = called active by the depositor; · = not tested or not shown.
SMILES,AP complement,D1 allo mod,mHtt clearance,M1 ag,M1 antag,M1 antag conf,mGluR4 antag
O=C(O)C1CC=CCC1C(=O)Nc1ccccc1 (centres undefined),·,·,58,·,·,·,·
Cc1cc(C(=O)CSc2nnnn2C)c(C)n1-c1ccc2c(c1)OCCO2,-10,0.83,-6,-0.89,-2.8*,435*,297
CCN1CCN(c2nc3ccccc3nc2C(C#N)C(=O)OCc2ccccc2)CC1 (centres undefined),·,-3.9,·,-2.7,-0.93,·,·
CC(C)(C)n1nnnc1C(c1cccs1)N(Cc1ccccc1)Cc1cccnc1 (centres undefined),11,-0.33,32,-0.23,-4.7*,377*,236
O=C(CSc1ccc(-c2ccc(F)cc2)nn1)N1CCCCC1,15,-2.9,4,0.74,-0.093,·,·
Nc1c(C(=O)NC2CCCCC2)nsc1C(=O)OCC(=O)NC1CCCCC1,-11,-1.6,-28,0.33,0.021,·,·
CC1CCN(C(=O)Cn2c(=O)n(Cc3ccc4c(c3)OCO4)c(=O)c3ccccc32)CC1,10,·,34,·,·,·,·
O=C(OC(C(=O)NCC1CCCO1)c1ccccn1)c1cccs1 (centres undefined),1,0.042,·,-0.46,-0.037,·,·
CCN(CCNS(=O)(=O)c1ccc2[nH]c(=O)sc2c1)c1ccccc1,13,-0.36,-2,-2.1,-2.4*,601,156*
CSc1n[nH]c(NCc2ccc(C)cc2)n1,·,·,-61,·,·,·,·
COc1cc(C)nc(OCCNS(=O)(=O)c2cc(C)ccc2C)n1,-13,0.96,·,-0.75,0.16,·,·
CCOc1ccccc1NC(=O)c1cc(CC(C)C)oc1C,-5,-0.54,-13,-0.29,-2.4*,650,241
Cc1noc(/C=C/c2ccco2)c1S(=O)(=O)N1CCC(C(=O)N2c3ccccc3CC2C)CC1 (centres undefined),15,·,39,-0.61,-0.4,·,·
CCCCOc1ccccc1NC(=O)CC1SC(=NCC)N(CC)C1=O (centres undefined),3,·,·,1.5,-2.8*,575,232
OC(CCN1CCCC1)(c1ccccc1)C1CCCCC1 (centres undefined),1,0.26,·,-0.4,-16*,17*,268
O=C(C(Cc1ccccc1)n1cccc1)N1CCN(Cc2ccccc2)CC1 (centres undefined),10,-0.44,·,0.24,-16*,18*,196
O=C1NCCCc2nc(Oc3ccccc3)sc21,5,0.11,·,-0.51,-3.3*,623,228
COc1cccc(-c2nnc(-c3ccc(C(F)(F)F)cc3)o2)c1OC,·,·,-20,·,·,·,·
COc1cccc(-c2cnc(NCc3cc(Cl)ccc3O)n2C)c1,7,-2.6,·,-1.5,-5.1*,359*,185
Cc1ccc(-c2nnc(SCC(=O)Nc3nc4c(s3)CCCC4)n2C)cc1,-13,·,·,0.64,-2.4*,641,227
COC(=O)[C@H](C)NC(=O)Nc1cc(OC)ccc1OC,-8,3.6,23,0.68,-1.4*,614,241
CCOC(=O)c1ccc(COC(=O)c2cc3ccccc3oc2=O)o1,16,1.4,·,0.083,-2.4*,473*,206
CCCC1(C(=O)OCC)NC(c2ccc(N(C)C)cc2)C2C(=O)N(c3ccccc3)C(=O)C21 (centres undefined),1,-0.73,·,1.5,-0.19,·,·
O=C(CCN1CCc2ccccc2C1)Nc1cccc(F)c1,-2,-1.1,·,0.67,-1*,601,250
COC(=O)C(C(=O)N1CCN(C)CC1)C1CCCCCC1 (centres undefined),21,0.66,-70,-0.41,-3.3*,527,228
SMILES,AP complement,D1 allo mod,mHtt clearance,M1 ag,M1 antag,M1 antag conf,mGluR4 antag
CCC(Oc1ccc2c(c1)C(=O)CC(C)(C)O2)C(=O)NCCN1CCCCCC1 (centres undefined),6,-0.91,·,0.14,-0.38,·,·
O=C(CN1CCOCC1)Nc1ccc(Oc2ccc(NC(=O)CN3CCOCC3)cc2)cc1,4,-0.81,-47,0.86,-0.24,·,·
O=C(O)c1ccc(NC(=O)C2CC=CCC2C(=O)O)cc1 (centres undefined),15,0.049,19,-0.07,-7.2*,644,244
CCN(CC)c1ccc(C2CC(=O)NC3=C2C(=O)CC(C)(C)C3)cc1 (centres undefined),8,0.61,·,0.23,-3.2*,381*,252
CCOC(=O)c1snc(C(=O)NC2CCCCC2)c1N,14,0.38,·,0.24,-2.7*,641,206
Nc1ccc2[nH]ncc2c1,-5,-0.75,·,-0.3,0.45,·,·
O=c1c2[nH]c3ccccc3c2ncn1CCN1CCNCC1,7,0.2,·,0.2,-3.1*,719,230
COc1cc(NC(=O)c2nnn(Cc3ccc(SC)cc3)c2N)cc(OC)c1,-2,1.5,67,0.0018,0.023,·,·
Cc1cccn2c(=O)c3cc(C(=O)NC(C)C)c(=N)n(Cc4ccncc4)c3nc12,7,-0.37,·,·,·,·,·
O=C(O)CCN1C(=O)C(=C2CCCCCC2)SC1=S,15,-0.72,·,0.0022,-0.029,·,·
CC1CCCC(C)N1CC(O)COc1ccc(Cl)cc1 (centres undefined),12,-0.52,-40,-0.12,-3.2*,501*,224
Brc1cccc(-c2cnc3n2CCCCC3)c1,-1,-3.3*,·,-0.59,-12*,81*,177
COc1ccc(-c2cc(C(F)(F)F)n3nc(N)nc3n2)cc1,·,·,16,·,·,·,·
CCN(CC)CC(=O)N1c2ccccc2Sc2ccc(Cl)cc21,·,·,-14,·,·,·,·
C=CCN1C(=Nc2cccnc2)SCC1(O)c1ccc(C)cc1 (centres undefined),16,-0.19,-47,2,-2.2*,478*,203
CCCS(=O)(=O)N1CCC(C(=O)NCCCOCC)CC1,12,-0.43,·,1.7,0.012,·,·
CCN1CCN(C(=O)c2oc(=O)c3ccccc3c2-c2ccc(C)cc2)CC1,24,0.44,·,0.32,-1.8*,320*,212
Cc1cc2nc(-c3ccc(SCC(=O)N4CCN(C(=O)c5ccco5)CC4)nc3)[nH]c2cc1C,0,·,·,0.59,-0.58,·,·
Cn1c(=O)n(Cc2ccccc2)c2ccccc21,21,1.2,·,-0.36,0.59,·,·
Cc1cccc(CSc2nnc(-c3cccs3)n2Cc2ccco2)c1,·,·,-105,·,·,·,·
CC1CCN(CCc2nc3cc(NS(=O)(=O)c4ccccc4)ccc3n2C)CC1,6,-0.33,21,1.1,-6*,415*,262
O=C(c1ccccc1)N1CC(COc2ccccc2)OC(c2cccnc2)O1 (centres undefined),-3,-0.8,7,-1.2,-4.3*,677,246
CC1(C)Cc2c(sc(/N=C/N3CCCC3)c2C#N)C(C)(C)N1,·,·,-8,·,·,·,·
Cc1c(C(=O)OCC(C)(C)CN(C)C)oc2ccccc12,-3,-2.2,·,-0.25,-5*,182*,233
CCOC(=O)N1CCN(C(=O)CN(c2ccc(Oc3ccccc3)cc2)S(C)(=O)=O)CC1,7,·,·,-1.9,-0.18,·,·

# Screening results (PubChem BioAssay)
